# Tests used:
# [1] = biological target: T1, Melanin-concentrating hormone receptor 1 (Homo sapiens, UniProt Q99705); assay: Binding affinity against human Melanin-concentrating hormone receptor 1 stably transfected CHO cells was determined using scintillation proximity assay (SPA); assay type: cell-based
# Procedure, shortened: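 Scintillation proximity binding with CHO membranes incubated with PEI-treated WGA-coupled PVT SPA beads and tracer over various test-compound concentrations. Nonspecific binding defined with 1 µM MCH; IC50 derived.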
# [2] = biological target: T1, Melanin-concentrating hormone receptor 1; assay: Antagonistic activity against human Melanin-concentrating hormone receptor 1 stably transfected CHO cells was determined using IP3 assay; assay type: functional, cell-based
# Procedure, shortened: (§1)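 CHO whole cells expressing the human receptor, labelled with 5 µCi [3H]-myo-inositol in inositol-free culture medium. Phosphatidylinositol turnover stimulated by submaximal MCH in the presence of increasing ligand concentrations. Generated [3H]-inositol phosphates purified on anion-exchange resin; IC50 derived.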
# [3] = biological target: T1, Melanin-concentrating hormone receptor 1; assay: Binding affinity against human Melanin-concentrating hormone receptor 1 stably transfected CHO cells was determined using [125I]MCH as radioligand; assay type: cell-based
# Procedure, shortened: (§2)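 Whole-cell binding in CHO cells expressing the human receptor with [125I]-MCH tracer. Nonspecific binding defined with 1 µM MCH. IC50 values from displacement by various concentrations of test compound.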
# [4] = Inhibitory activity against 5-hydroxytryptamine 2A receptor
# [5] = Inhibitory activity against 5-hydroxytryptamine 2C receptor
# [6] = biological target: Sodium-dependent noradrenaline transporter (Homo sapiens) (UniProt P23975); assay: Inhibitory activity against Norepinephrine transporter at 10 uM
# Sequence of Sodium-dependent noradrenaline transporter (Homo sapiens) (P23975 whole entry): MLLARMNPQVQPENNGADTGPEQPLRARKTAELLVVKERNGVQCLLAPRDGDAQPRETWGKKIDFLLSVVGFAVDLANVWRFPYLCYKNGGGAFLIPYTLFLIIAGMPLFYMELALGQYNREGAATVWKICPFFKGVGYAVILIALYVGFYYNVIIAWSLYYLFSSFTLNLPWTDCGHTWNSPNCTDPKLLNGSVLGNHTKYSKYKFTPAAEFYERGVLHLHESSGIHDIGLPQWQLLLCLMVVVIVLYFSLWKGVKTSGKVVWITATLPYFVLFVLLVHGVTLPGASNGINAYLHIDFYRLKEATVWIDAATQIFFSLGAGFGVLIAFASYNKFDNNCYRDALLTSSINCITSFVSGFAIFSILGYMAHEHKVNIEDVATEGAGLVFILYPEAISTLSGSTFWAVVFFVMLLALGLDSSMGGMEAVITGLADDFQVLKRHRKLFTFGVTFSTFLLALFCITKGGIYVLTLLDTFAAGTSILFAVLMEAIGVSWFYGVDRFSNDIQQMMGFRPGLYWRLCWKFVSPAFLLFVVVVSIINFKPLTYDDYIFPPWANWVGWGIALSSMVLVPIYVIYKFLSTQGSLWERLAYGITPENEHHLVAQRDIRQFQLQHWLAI
# [7] = biological target: Mu-type opioid receptor (Homo sapiens) (UniProt P35372); assay: Inhibitory activity against Opioid receptor mu 1 at 10 uM
# Sequence of Mu-type opioid receptor (Homo sapiens) (P35372 whole entry): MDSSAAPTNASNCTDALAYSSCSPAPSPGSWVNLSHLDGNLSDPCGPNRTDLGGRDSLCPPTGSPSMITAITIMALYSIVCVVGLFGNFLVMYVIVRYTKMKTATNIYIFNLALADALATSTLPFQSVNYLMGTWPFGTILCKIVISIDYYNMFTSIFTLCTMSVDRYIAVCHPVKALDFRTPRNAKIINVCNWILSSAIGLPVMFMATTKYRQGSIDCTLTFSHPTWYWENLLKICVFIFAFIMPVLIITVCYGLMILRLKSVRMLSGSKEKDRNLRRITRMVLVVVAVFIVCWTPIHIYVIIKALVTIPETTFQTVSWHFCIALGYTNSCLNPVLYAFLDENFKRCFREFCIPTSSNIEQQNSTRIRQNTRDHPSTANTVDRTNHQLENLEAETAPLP
# [8] = biological target: T2, Adenosine receptor A3 (Homo sapiens) (UniProt P0DMS8); assay: Inhibitory activity against Adenosine A3 receptor at 10 uM
# T2 sequence (whole entry): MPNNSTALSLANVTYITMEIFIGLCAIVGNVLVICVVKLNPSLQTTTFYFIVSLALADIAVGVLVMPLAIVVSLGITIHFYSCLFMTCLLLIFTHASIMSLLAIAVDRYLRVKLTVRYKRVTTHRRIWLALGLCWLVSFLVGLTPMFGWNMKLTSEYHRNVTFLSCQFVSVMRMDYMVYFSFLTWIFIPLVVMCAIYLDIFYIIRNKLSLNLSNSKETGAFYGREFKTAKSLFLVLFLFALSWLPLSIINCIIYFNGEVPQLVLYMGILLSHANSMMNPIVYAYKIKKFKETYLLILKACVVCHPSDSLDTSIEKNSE
# [9] = biological target: T3, Melanin-concentrating hormone receptor 2 (Homo sapiens, UniProt Q969V1); assay: Antagonistic activity against human Melanin-concentrating hormone receptor 2 stably transfected CHO cells was determined using IP3 assay; assay type: functional, cell-based; procedure, shortened: as §1
# T3 sequence (Q969V1 whole entry): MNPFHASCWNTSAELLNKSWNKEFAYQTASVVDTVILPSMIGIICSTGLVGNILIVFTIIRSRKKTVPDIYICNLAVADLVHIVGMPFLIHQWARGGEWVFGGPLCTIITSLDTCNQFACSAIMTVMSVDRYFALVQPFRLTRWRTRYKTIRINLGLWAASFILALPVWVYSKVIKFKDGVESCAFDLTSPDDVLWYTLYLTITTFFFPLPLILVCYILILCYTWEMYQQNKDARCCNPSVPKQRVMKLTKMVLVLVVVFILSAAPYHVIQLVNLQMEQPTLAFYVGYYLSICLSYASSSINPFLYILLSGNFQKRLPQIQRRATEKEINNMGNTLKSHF
# [10] = biological target: T4, Muscarinic acetylcholine receptor M1 (Homo sapiens) (UniProt P11229); assay: Inhibitory activity against Muscarinic acetylcholine receptor M1 at 10 uM
# T4 sequence (whole entry): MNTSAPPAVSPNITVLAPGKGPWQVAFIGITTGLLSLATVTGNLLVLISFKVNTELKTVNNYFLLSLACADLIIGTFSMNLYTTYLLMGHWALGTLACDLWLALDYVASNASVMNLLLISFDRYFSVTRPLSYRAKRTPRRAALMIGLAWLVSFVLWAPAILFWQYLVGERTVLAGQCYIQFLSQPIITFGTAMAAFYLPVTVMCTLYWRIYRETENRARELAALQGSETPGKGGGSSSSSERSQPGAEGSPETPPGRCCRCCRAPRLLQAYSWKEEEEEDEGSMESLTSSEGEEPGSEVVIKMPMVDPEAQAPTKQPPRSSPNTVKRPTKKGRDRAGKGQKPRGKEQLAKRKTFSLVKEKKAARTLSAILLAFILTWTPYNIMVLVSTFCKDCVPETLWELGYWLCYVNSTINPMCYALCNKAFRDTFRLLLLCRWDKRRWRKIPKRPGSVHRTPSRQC
# [11] = Inhibitory activity against Histamine H2 receptor
# [12] = biological target: D(1A) dopamine receptor (Homo sapiens) (UniProt P21728); assay: Inhibitory activity against Dopamine receptor D1 at 10 uM
# Sequence of D(1A) dopamine receptor (Homo sapiens) (P21728 whole entry): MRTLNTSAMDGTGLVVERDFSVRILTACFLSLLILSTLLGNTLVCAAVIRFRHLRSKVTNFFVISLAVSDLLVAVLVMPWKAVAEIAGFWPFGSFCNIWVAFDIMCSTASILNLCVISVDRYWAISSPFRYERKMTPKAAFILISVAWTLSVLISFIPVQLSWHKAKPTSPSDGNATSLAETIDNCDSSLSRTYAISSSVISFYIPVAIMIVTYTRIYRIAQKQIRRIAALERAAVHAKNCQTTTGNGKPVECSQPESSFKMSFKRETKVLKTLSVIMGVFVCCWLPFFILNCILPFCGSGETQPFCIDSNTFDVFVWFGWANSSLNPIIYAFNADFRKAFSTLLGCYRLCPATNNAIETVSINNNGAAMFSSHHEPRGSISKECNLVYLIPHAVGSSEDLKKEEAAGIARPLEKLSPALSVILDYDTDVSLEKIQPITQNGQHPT
# [13] = biological target: T3, Melanin-concentrating hormone receptor 2; assay: Binding affinity against human Melanin-concentrating hormone receptor 2 stably transfected CHO cells was determined using [125I]MCH as radioligand; assay type: cell-based; procedure, shortened: as §2
# [14] = Inhibitory activity against Dopamine transporter; parameters: species or system Homo sapiens
# [15] = biological target: Sigma non-opioid intracellular receptor 1 (Homo sapiens) (UniProt Q99720); assay: Inhibitory activity against Opioid receptor sigma 1 at 10 uM
# Sequence of Sigma non-opioid intracellular receptor 1 (Homo sapiens) (Q99720 whole entry): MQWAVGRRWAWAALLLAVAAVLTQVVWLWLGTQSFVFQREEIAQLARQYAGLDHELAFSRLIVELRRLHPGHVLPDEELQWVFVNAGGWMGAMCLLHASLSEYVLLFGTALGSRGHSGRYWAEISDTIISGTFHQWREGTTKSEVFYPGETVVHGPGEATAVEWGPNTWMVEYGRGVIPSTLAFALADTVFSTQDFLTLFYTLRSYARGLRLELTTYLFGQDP
# [16] = biological target: T5, Muscarinic acetylcholine receptor M2 (Homo sapiens) (UniProt P08172); assay: Inhibitory activity against Muscarinic acetylcholine receptor M2 at 10 uM
# T5 sequence (whole entry): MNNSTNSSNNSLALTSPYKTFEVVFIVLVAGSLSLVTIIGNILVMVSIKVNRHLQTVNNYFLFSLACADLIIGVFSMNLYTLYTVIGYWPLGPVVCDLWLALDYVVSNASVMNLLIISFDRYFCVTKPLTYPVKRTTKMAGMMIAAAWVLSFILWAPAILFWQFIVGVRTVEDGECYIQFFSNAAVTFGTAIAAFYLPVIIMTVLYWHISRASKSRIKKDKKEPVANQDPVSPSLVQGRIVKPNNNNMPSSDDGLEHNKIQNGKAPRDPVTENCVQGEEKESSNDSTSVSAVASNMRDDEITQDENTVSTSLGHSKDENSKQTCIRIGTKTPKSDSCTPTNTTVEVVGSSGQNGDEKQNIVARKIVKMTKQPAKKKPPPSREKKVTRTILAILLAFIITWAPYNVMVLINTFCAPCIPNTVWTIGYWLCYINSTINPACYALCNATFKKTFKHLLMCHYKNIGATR
# [17] = biological target: D(2) dopamine receptor (Homo sapiens) (UniProt P14416); assay: Inhibitory activity against Dopamine receptor D2 at 10 uM
# Sequence of D(2) dopamine receptor (Homo sapiens) (P14416 whole entry): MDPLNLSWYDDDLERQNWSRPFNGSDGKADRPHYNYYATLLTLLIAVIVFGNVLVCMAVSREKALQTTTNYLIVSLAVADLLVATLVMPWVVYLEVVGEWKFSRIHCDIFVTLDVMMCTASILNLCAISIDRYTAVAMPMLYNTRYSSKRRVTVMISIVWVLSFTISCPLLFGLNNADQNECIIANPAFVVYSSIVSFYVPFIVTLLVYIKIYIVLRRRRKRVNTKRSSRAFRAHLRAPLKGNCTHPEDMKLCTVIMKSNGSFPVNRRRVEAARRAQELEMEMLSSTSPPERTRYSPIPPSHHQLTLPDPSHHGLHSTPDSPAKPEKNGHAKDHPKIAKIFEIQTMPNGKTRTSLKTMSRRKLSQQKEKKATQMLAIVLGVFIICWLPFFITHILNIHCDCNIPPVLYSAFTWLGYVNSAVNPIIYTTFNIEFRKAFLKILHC
# [18] = inhibitory activity against sodium channel (site 2) at 10 uM
# T1 sequence (Q99705 whole entry): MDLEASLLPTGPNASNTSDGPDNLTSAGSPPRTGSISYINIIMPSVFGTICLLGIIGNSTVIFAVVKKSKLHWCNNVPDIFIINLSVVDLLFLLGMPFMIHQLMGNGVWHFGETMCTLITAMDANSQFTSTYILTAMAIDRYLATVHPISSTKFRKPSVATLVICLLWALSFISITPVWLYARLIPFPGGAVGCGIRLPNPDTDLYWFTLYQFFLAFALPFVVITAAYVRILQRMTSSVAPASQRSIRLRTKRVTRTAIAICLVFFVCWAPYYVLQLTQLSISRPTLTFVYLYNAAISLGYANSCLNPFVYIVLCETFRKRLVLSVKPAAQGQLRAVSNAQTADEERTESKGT
smiles,measurement,setting,value
CCN(CC)CCNC(=O)c1ccc(N2CCN(c3ccc(Oc4ccccc4)cc3)C2=O)cc1OC,IC50,[1],> 100000 nM
COc1cc(NC(=O)Nc2ccc(Nc3ccccc3)cc2)ccc1C(=O)NCCCN1CCCCC1,IC50,[2],1440 nM
same,IC50,[3],850 nM
CCN(CC)CCNC(=O)c1ccc(NC(=O)Nc2ccc(F)cc2)cc1OC,IC50,[1],15800 nM
CCN(CC)CCNC(=O)c1ccc(NC(=O)c2ccc(-c3ccccc3)cc2)cc1OC,IC50,[3],370 nM
CCN(CC)CCN(C)C(=O)c1ccc(NC(=O)Nc2ccc(Oc3ccccc3)cc2)cc1OC,IC50,[1],> 100000 nM
CCOc1cc(NC(=O)Nc2ccc(Oc3ccccc3)cc2)ccc1C(=O)NCCN(CC)CC,IC50,[2],1950 nM
same,IC50,[3],240 nM
CCN(CC)CCNC(=O)c1ccc(NC(=O)Nc2cccc(OC(F)(F)F)c2)cc1OC,IC50,[1],2500 nM
CCN(CC)CCNC(=O)c1ccc(NC(=O)Nc2cc(OC)cc(OC)c2)cc1OC,IC50,[1],18000 nM
COc1cc(NC(=O)Nc2cccc(Oc3ccccc3)c2)ccc1C(=O)NCCCN1CCOCC1,IC50,[4],670 nM
same,IC50,[5],1300 nM
same,inhibition,[6],68%
same,inhibition,[7],48%
same,inhibition,[8],48%
same,IC50,[9],> 100000 nM
same,inhibition,[10],64%
same,IC50,[11],1800 nM
same,inhibition,[12],57%
same,IC50,[2],110 nM
same,IC50,[3],70 nM
same,IC50,[13],> 100000 nM
same,IC50,[14],1500 nM
O=C(Nc1ccc(Oc2ccccc2)cc1)Nc1ccc(C(=O)NCCN2CCN(Cc3ccccc3)CC2)cc1,IC50,[2],5820 nM
same,IC50,[3],140 nM
same,IC50,[13],2880 nM
CCN(CC)CCNC(=O)c1ccc(NC(=O)Nc2cccc(SC)c2)cc1OC,IC50,[1],4700 nM
CCN(CC)CCNC(=O)c1ccc(NC(=O)Nc2ccc(Oc3ccccc3)cc2)cc1,IC50,[1],3500 nM
CCN(CC)CCNC(=O)c1ccc(NC(=O)Nc2ccccc2)cc1OC,IC50,[1],> 100000 nM
CCN(CC)CCNC(=O)c1ccc(NC(=O)Nc2ccc(Cl)c(Cl)c2)cc1OC,IC50,[1],710 nM
COc1cc(NC(=O)c2ccc(Oc3ccccc3)cc2)ccc1C(=O)NCCCN(C)C,IC50,[3],1920 nM
COc1cc(NC(=O)Nc2ccc(-c3ccccc3)cc2)ccc1C(=O)NCCCN(C)C,IC50,[1],9100 nM
same,IC50,[3],1480 nM
CCN(CC)CCNC(=O)c1cc(Cl)c(NC(=O)Nc2ccc(Oc3ccccc3)cc2)cc1OC,IC50,[1],> 100000 nM
CCN(CC)CCNC(=O)c1ccc(NC(=O)c2ccc(Oc3ccccc3)cc2)cc1OC,IC50,[2],6810 nM
same,IC50,[3],1970 nM
CCN(CC)CCNC(=O)c1ccc(NC(=O)Nc2ccc(SC)cc2)cc1OC,IC50,[1],960 nM
CN(C)CCNC(=O)c1ccc(NC(=O)c2ccc(-c3ccccc3)cc2)cc1,IC50,[3],> 100000 nM
CCN(CC)CCNC(=O)c1ccc(N(C)C(=O)N(C)c2ccc(Oc3ccccc3)cc2)cc1OC,IC50,[1],> 100000 nM
CCN(CC)CCN(C)C(=O)c1ccc(NC(=O)Nc2ccc(Oc3ccccc3)cc2)cc1,IC50,[1],11000 nM
CCN(CC)CCNC(=O)c1ccc(NC(=O)Nc2cccc(C(F)(F)F)c2)cc1OC,IC50,[1],7900 nM
CCN(CC)CCNC(=O)c1ccc(NC(=O)Nc2ccc(OC(F)(F)F)cc2Br)cc1OC,IC50,[1],8800 nM
CCN(CC)CCNC(=O)c1ccc(NC(=O)Nc2ccc(Br)cc2)cc1OC,IC50,[1],250 nM
CCN1CCCC1CNC(=O)c1ccc(NC(=O)Nc2ccc(Oc3ccccc3)cc2)cc1OC (stereo unspecified),IC50,[2],3450 nM
same,IC50,[3],530 nM
COc1cc(NC(=O)c2ccc(-c3ccccc3)cc2)ccc1C(=O)NC1CCN(Cc2ccccc2)CC1,IC50,[3],130 nM
CCN(CC)CCNC(=O)c1ccc(N(C)C(=O)Nc2ccc(Oc3ccccc3)cc2)cc1OC,IC50,[1],540 nM
CCN(CC)CCNC(=O)c1ccc(NC(=O)N(C)c2ccc(Oc3ccccc3)cc2)cc1OC,IC50,[1],5800 nM
CCN(CC)CCNC(=O)c1ccc(NC(=O)Nc2cc(Cl)cc(Cl)c2)cc1OC,IC50,[1],4800 nM
CCN(CC)CCNC(=O)c1ccc(NC(=O)Nc2ccc(C(=O)C(F)(F)F)cc2)cc1OC,IC50,[1],5900 nM
CCN(CC)CCNC(=O)c1ccc(NC(=O)Nc2ccc(SC(F)(F)F)cc2)cc1OC,IC50,[1],200 nM
CCN(CC)CCNC(=O)c1ccc(NC(=O)Nc2ccc(C(F)(F)F)cc2)cc1,IC50,[2],170 nM
same,IC50,[3],5.3 nM
COc1cc(NC(=O)c2ccc(-c3ccccc3)cc2)ccc1C(=O)NCCN1CCN(Cc2ccccc2)CC1,IC50,[3],640 nM
CCN1CCCC1CNC(=O)c1ccc(-c2noc(-c3ccc(Oc4ccccc4)cc3)n2)cc1 (stereo unspecified),IC50,[3],1900 nM
CCN(CC)CCNC(=O)c1ccc(NC(=O)Nc2ccc(C#N)cc2)cc1OC,IC50,[1],3200 nM
COc1cc(NC(=O)c2ccc(-c3ccccc3)cc2)ccc1C(=O)NCCCN(C)C,IC50,[2],5290 nM
same,IC50,[3],640 nM
same,IC50,[13],> 100000 nM
COc1cc(NC(=O)Nc2cccc(Oc3ccccc3)c2)ccc1C(=O)NCCCN1CCCCC1,IC50,[2],30 nM
same,IC50,[3],20 nM
same,IC50,[13],> 100000 nM
CCN(CC)CCNC(=O)c1ccc(NC(=O)Nc2ccc(Oc3ccccc3)cc2)cc1OC,IC50,[1],720 nM
same,IC50,[2],880 nM
same,IC50,[3],140 nM
COc1cc(NC(=O)Nc2cccc(Nc3ccccc3)c2)ccc1C(=O)NCCCN1CCCCC1,IC50,[2],25 nM
same,IC50,[3],8.1 nM
same,IC50,[13],10000 nM
CCN(CC)CCNC(=O)c1ccc(NC(=O)Nc2ccc(OC(F)(F)F)cc2)cc1OC,IC50,[4],1300 nM
same,IC50,[1],150 nM
same,inhibition,[15],65%
same,IC50,[5],310 nM
same,inhibition,[6],67%
same,inhibition,[7],44%
same,inhibition,[8],36%
same,inhibition,[10],72%
same,IC50,[11],2200 nM
same,inhibition,[12],78%
same,IC50,[2],260 nM
same,inhibition,[16],46%
same,inhibition,[17],79%
same,IC50,[3],50 nM
same,inhibition,[18],76%
same,IC50,[13],> 100000 nM
same,IC50,[14],6900 nM
CCN1CCCC1CNC(=O)c1ccc(NC(=O)Nc2ccc(Oc3ccccc3)cc2)cc1 (stereo unspecified),IC50,[2],1300 nM
same,IC50,[3],250 nM
same,IC50,[13],6310 nM
CCN(CC)CCNC(=O)c1ccc(NC(=O)Nc2ccc(C(F)(F)F)cc2)cc1OC,IC50,[1],50 nM
same,IC50,[2],170 nM
same,IC50,[3],20 nM
same,IC50,[13],> 100000 nM
COc1cc(NC(=O)Nc2ccccc2Oc2ccccc2)ccc1C(=O)NCCCN1CCCCC1,IC50,[3],> 10000 nM
COc1cc(NC(=O)c2ccc(-c3ccccc3)cc2)ccc1C(=O)NCCN(C)C,IC50,[2],12000 nM
same,IC50,[3],2410 nM
same,IC50,[13],> 100000 nM
CCN(CC)CCNC(=O)c1ccc(NC(=O)Nc2ccc(F)c(Cl)c2)cc1OC,IC50,[1],3900 nM
COc1cc(NC(=O)Nc2ccc(Oc3ccccc3)cc2)ccc1C(=O)NCCCN1CCCCC1,IC50,[9],> 100000 nM
same,IC50,[3],50 nM
same,IC50,[13],10000 nM
CCN(CC)CCNC(=O)c1ccc(-c2noc(-c3ccc(Oc4ccccc4)cc3)n2)cc1,IC50,[3],2450 nM
CCN(CC)CCNC(=O)c1ccc(NC(=O)Nc2ccc(OC(F)(F)F)cc2)cc1,IC50,[9],> 100000 nM
same,IC50,[2],250 nM
same,IC50,[3],60 nM
same,IC50,[13],> 100000 nM
CCN(CC)CCNC(=O)c1ccc(NC(=O)Nc2ccc(C(C)=O)cc2)cc1OC,IC50,[1],13000 nM
